Data as given in ChEMBL document CHEMBL1158641, “Total synthesis of (+/-)-elegansidiol, (+/-)-farnesiferol B, and (+/-)-farnesiferol D” (2010).
Activity calls are given as the source filed them. No cut-off for these calls is given here.

Legend:
SK-N-SH = experiment: Cytotoxicity against human SK-N-SH cells after 48 hrs by SRB assay; assay type: functional
Procedure, shortened: (§1)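 Compounds tested at […], triplicate wells, 48 h continuous exposure. SRB staining (0.4% in 1% acetic acid, 20 min RT), dye eluted with 10 mM trizma base, absorbance 540 nm (690 nm reference). GI50 from net-growth formula; experiments repeated three times.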

A549 = experiment: Cytotoxicity against human A549 cells after 48 hrs by SRB assay; assay type: functional; procedure, shortened: as §1

COC(=O)Nc1nc2cc(C(=O)c3cccs3)ccc2[nH]1 [NOCODAZOLE]
GI50 (SK-N-SH): 0.65 µM | GI50 (A549; A549, 48 h): 0.5 µM

C=C1CC[C@H](O)C(C)(C)[C@@H]1CC/C(C)=C/CO (racemic)
GI50 (SK-N-SH): inactive | LC50 (SK-N-SH): inactive | GI50 (A549): inactive | LC50 (A549): inactive

C=C1CC[C@H](O)C(C)(C)[C@@H]1CCC(C)=CCOc1ccc2ccc(=O)oc2c1 (mixture of isomers)
GI50 (SK-N-SH): inactive | LC50 (SK-N-SH): inactive | GI50 (A549): inactive | LC50 (A549): inactive

C=C1CC[C@@H](O)C(C)(C)[C@@H]1CCC(C)=CCOc1ccc2ccc(=O)oc2c1 (mixture of isomers)
GI50 (SK-N-SH): inactive | LC50 (SK-N-SH): inactive | GI50 (A549; A549, 48 h): 25 µM | LC50 (A549; A549, 48 h): 46 µM
